Laboratory results published in ChEMBL document CHEMBL4316636, “Tetrandraxanthones A-I, Prenylated and Geranylated Xanthones from the Stem Bark of Garcinia tetrandra” (J Nat Prod, 2019).

Assays:
Assay type in all cases: functional, cell-based
HepG2 = assay: Cytotoxicity in human HepG2 cells incubated for 72 hrs by MTT assay; conditions: HepG2, 72 h
Method in brief: (§1)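 MTT colorimetric read-out after 72 h incubation of tumour cells: Hep G2 hepatocellular carcinoma, HeLa S3 cervix adenocarcinoma, MCF-7 breast adenocarcinoma, HT-29 colon adenocarcinoma, and KB epidermoid carcinoma. IC50 is given as the mean ± SD of three experiments, with doxorubicin as the positive control. HeLa S3 and KB were screened first.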

MCF7 = assay: Cytotoxicity in human MCF7 cells incubated for 72 hrs by MTT assay; conditions: MCF7, 72 h; method in brief: as §1
HeLa S3 = assay: Cytotoxicity in human HeLaS3 cells incubated for 72 hrs by MTT assay; conditions: HeLa S3, 72 h; method in brief: as §1
HT-29 = assay: Cytotoxicity in human HT-29 cells incubated for 72 hrs by MTT assay; conditions: HT-29, 72 h; method in brief: as §1
KB = assay: Cytotoxicity in human KB cells incubated for 72 hrs by MTT assay; method in brief: as §1

| Compound | IC50 (HepG2) [µM] | IC50 (MCF7) [µM] | IC50 (HeLa S3) [µM] | IC50 (HT-29) [µM] | IC50 (KB) [µM] |
| --- | --- | --- | --- | --- | --- |
| COc1c(O)cc2oc3cc(O)c(CC=C(C)C)c(O)c3c(=O)c2c1CCC(C)(C)O [GARCINONE D] | > 10 | > 10 | > 10 | > 10 | > 10 |
| O=c1c2cc(O)c(O)cc2oc2cc(O)cc(O)c12 | > 10 | > 10 | > 10 | > 10 | > 10 |
| C=CC(C)(C)c1c(OC)c(CC=C(C)C)c(O)c2c(=O)c3ccc(O)c(O)c3oc12 [NIGROLINEAXANTHONE E] | > 10 | > 10 | > 10 | > 10 | > 10 |
| COc1c(O)cc2oc3cc4c(c(O)c3c(=O)c2c1CC=C(C)C)C=CC(C)(C)O4 [MANGOSTANIN] | 3.4 | 1.9 | 1.9 | 1.6 | 1.7 |
| COc1c(O)cc2oc3cc(O)cc(O)c3c(=O)c2c1CC=C(C)C | > 10 | > 10 | > 10 | > 10 | > 10 |
| COc1c(O)cc2oc3cc(O)cc(O)c3c(=O)c2c1CCC1(C)CCCC(C)(C)O1 (stereo not given) | > 10 | > 10 | > 10 | > 10 | > 10 |
| O=c1c2cc(O)ccc2oc2cc(O)cc(O)c12 | > 10 | > 10 | > 10 | > 10 | > 10 |
| COc1c(O)cc2oc3cc(O)cc(O)c3c(=O)c2c1CCC(C)(O)CCC=C(C)C (stereo not given) | > 10 | > 10 | > 10 | > 10 | > 10 |
| COc1c(O)cc2oc3cc(O)cc(O)c3c(=O)c2c1CC1=C(C)CCCC1(C)C | > 10 | > 10 | > 10 | > 10 | > 10 |
| COc1c(O)cc2oc3c4c(cc(O)c3c(=O)c2c1CC=C(C)C)OC(C)(CCC=C(C)C)C=C4 (stereo not given) | > 10 | > 10 | > 10 | > 10 | > 10 |
| COc1c(O)cc2oc3c4c(cc(O)c3c(=O)c2c1C/C=C(\C)CCC=C(C)C)OC(C)(C)C=C4 | > 10 | > 10 | > 10 | > 10 | > 10 |
| COc1c(O)cc2oc3c(C/C=C(\C)CCC=C(C)C)c(O)c(CC=C(C)C)c(O)c3c(=O)c2c1CC=C(C)C | > 10 | > 10 | > 10 | > 10 | > 10 |
| CC1(C)CCc2c(cc3oc4ccc(O)cc4c(=O)c3c2O)O1 | > 10 | > 10 | > 10 | > 10 | > 10 |
| COc1c(O)cc2oc3c(CC=C(C)C)c(O)cc(O)c3c(=O)c2c1CCC(C)(O)CCC=C(C)C (stereo not given) | > 10 | 8.8 | > 10 | > 10 | 7.1 |
| O=c1c2ccc(O)c(O)c2oc2cc(O)cc(O)c12 | > 10 | > 10 | > 10 | > 10 | > 10 |
| COc1c(O)cc2oc3c(C/C=C(\C)CCC=C(C)C)c(O)cc(O)c3c(=O)c2c1CC=C(C)C | > 10 | 4.3 | 5.8 | > 10 | 4.9 |

| Compound | IC50 (HepG2) [µM] | IC50 (MCF7) [µM] | IC50 (HeLa S3) [µM] | IC50 (HT-29) [µM] | IC50 (KB) [µM] |
| --- | --- | --- | --- | --- | --- |
| COc1c(O)ccc2c(=O)c3c(O)c4c(cc3oc12)OC(C)(C)C=C4 | > 10 | > 10 | > 10 | > 10 | > 10 |
| COc1c(O)cc2oc3cc4c(c(O)c3c(=O)c2c1CC=C(C)C)CCC(C)(C)O4 | > 10 | > 10 | > 10 | > 10 | > 10 |
| COc1c(O)cc2oc3c(C/C=C(\C)CCC=C(C)C)c(O)cc(O)c3c(=O)c2c1CCC(C)(C)O | > 10 | > 10 | > 10 | > 10 | > 10 |
| C=CC(C)(C)c1c2c(c(O)c3c(=O)c4ccc(O)c(O)c4oc13)C=CC(C)(C)O2 [MACLURAXANTHONE] | > 10 | > 10 | 6.7 | > 10 | 7.4 |
| COc1c(O)c(OC)c2oc3cc4c(c(O)c3c(=O)c2c1OC)C=CC(C)(C)O4 | > 10 | > 10 | > 10 | > 10 | > 10 |
| COc1c(O)cc2oc3cc(O)cc(O)c3c(=O)c2c1C/C=C(\C)CCCC(C)(C)O [BUTYRAXANTHONE D] | > 10 | > 10 | > 10 | > 10 | > 10 |
| COc1c(O)cc2oc3c(CC=C(C)C)c(O)cc(O)c3c(=O)c2c1C/C=C(\C)CCC=C(C)C | > 10 | 7 | 9 | > 10 | 7.1 |
| COc1c(O)cc2oc3cc(O)cc(O)c3c(=O)c2c1C/C=C(\C)CCC=C(C)C [RUBRAXANTHONE] | > 10 | > 10 | > 10 | > 10 | > 10 |
| COc1cccc2c1C(=O)c1c(O)c3c(c(O)c1C2=O)C[C@@](O)(C(=O)CO)C[C@@H]3O[C@H]1C[C@H](N)[C@H](O)[C@H](C)O1 [DOXORUBICIN] | 1.43 | 0.49 | 0.12 | 0.34 | 0.01 |
| C=C1CCCC(C)(C)C1Cc1c(OC)c(O)cc2oc3cc(O)cc(O)c3c(=O)c12 (stereo not given) | > 10 | > 10 | > 10 | > 10 | > 10 |
| COc1c(OC)c(OC)c2c(=O)c3c(O)c4c(cc3oc2c1OC)OC(C)(C)C=C4 | > 10 | > 10 | > 10 | > 10 | > 10 |
| COc1c(O)cc2oc3cc4c(c(O)c3c(=O)c2c1CCC(C)(C)O)CCC(C)(C)O4 | > 10 | > 10 | > 10 | > 10 | > 10 |
| O=c1c2cc(O)ccc2oc2cccc(O)c12 | > 10 | > 10 | > 10 | > 10 | > 10 |
| COc1c(O)cc2oc3c(CC=C(C)C)c(O)cc(O)c3c(=O)c2c1CC=C(C)C | > 10 | > 10 | > 10 | > 10 | > 10 |
| COc1c(O)cc2oc3cc(O)c(CC=C(C)C)c(O)c3c(=O)c2c1CC=C(C)C [MANGOSTIN] | > 10 | > 10 | > 10 | > 10 | > 10 |
